For one compound, Activity results are on record in ChEMBL document CHEMBL3872233, “Topical Treatment of Leishmania tropica Infection Using (-)-α-Bisabolol Ointment in a Hamster Model: Effectiveness and Safety Assessment” (J Nat Prod, 2016).

Data set [1] concerns Syrian golden hamster. Put plainly: Toxicity in Syrian hamster assessed as footpad edema at 500 mg/kg, po or 5 % administered tropically on footpad for 28 days. Format: organism-based, Mesocricetus auratus. The note with it: in vivo, 672 h.
Data set [2] deals with Syrian golden hamster. The data set is described as follows: Toxicity in Syrian hamster infected with Leishmania tropica MHOM/MA/1988/LEM1314 promastigotes assessed as spleen weight at 2.5 % administered tropically on footpad for 3 weeks starting at week 7 post infection measured 1 week post last dose (reference value: 178.8 +/- 1.2 mg). Format: organism-based, Mesocricetus auratus. The note with it: in vivo, topical_or_ocular, 168 h.

The subject of data set [3] is Syrian golden hamster. The data set is described as follows: Toxicity in Syrian hamster assessed as mean serum ALT levels at 5 % administered tropically on footpad for 28 days (reference value: 82.2 +/- 4.8 U/L). Type of data set: organism-based, Mesocricetus auratus. The note with it: in vivo, topical_or_ocular, 672 h.
Data set [4] relates to Leishmania tropica. Put plainly: Antileishmanial activity against Leishmania tropica MHOM/MA/1988/LEM1314 promastigotes infected in Syrian hamster assessed as reduction in parasite load in spleen at 5 % administered once daily tropically on footpad for 3 weeks starting at week 7 post infection measured 1 week post last dose by qPCR analysis relative to control. Type of data set: functional. Put shortly:
(§1)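 Hamsters were infected in the footpad and treated daily for 21 days from week 7 post-infection, n = 10/group, and sacrificed 1 week after the last dose. Footpad skin, liver and spleen DNA was assayed by L. tropica-specific TaqMan qPCR (chromosome 29 target), in triplicate with 50 ng DNA per 25 μL reaction. Load was interpolated from Ct on a calibration curve of promastigote DNA, relative to base-ointment controls.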
A general note: Quantitative PCR measures a nucleic acid by following its amplification.

The subject of data set [5] is Syrian golden hamster. The data set is described as follows: Toxicity in Syrian hamster infected with Leishmania tropica MHOM/MA/1988/LEM1314 promastigotes assessed as mean serum AST levels at 2.5 % administered tropically on footpad for 3 weeks starting at week 7 post infection measured 1 week post last dose (reference value: 77.1 +/- 0.9 U/L). The note with it: in vivo, topical_or_ocular, 168 h. Type of data set: organism-based, Mesocricetus auratus.

Data set [6] deals with Leishmania tropica. The data set is described as follows: Antileishmanial activity against Leishmania tropica MHOM/MA/1988/LEM1314 promastigotes infected in Syrian hamster assessed as reduction in parasite load in spleen at […] administered once daily through oral gavage for 3 weeks starting at week 7 post infection measured 1 week post last dose by qPCR analysis relative to control. Type of data set: functional. Put shortly:
as §1

Data set [7] deals with Syrian golden hamster. Put plainly: Toxicity in Syrian hamster infected with Leishmania tropica MHOM/MA/1988/LEM1314 promastigotes assessed as liver weight at 200 mg/kg administered through oral gavage for 3 weeks starting at week 7 post infection measured 1 week post last dose (reference value: 3.3 +/- 0.2 g). Format: organism-based, Mesocricetus auratus. The settings on record: in vivo. The essentials:
(§2)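 Infected hamsters were treated daily for 21 days from week 7 post-infection (ointment 1–5%, 200 mg/kg gavage, or intralesional meglumine antimoniate 2 mg SbV/kg). Clinical signs and body weight were monitored during treatment and a 7-day follow-up. After sacrifice, liver and spleen were weighed and serum ALP, ALT, creatinine, urea and AST were measured with kits, compared with untreated infected animals.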

The test system of data set [8] is Syrian golden hamster. The data set is described as follows: Toxicity in Syrian hamster infected with Leishmania tropica MHOM/MA/1988/LEM1314 promastigotes assessed as mean serum ALP levels at 1 % administered tropically on footpad for 3 weeks starting at week 7 post infection measured 1 week post last dose (reference value: 14.4 +/- 0.9 U/L). Format: organism-based, Mesocricetus auratus. The settings on record: in vivo, topical_or_ocular, 168 h. Put shortly: as §2

In data set [9] the test system is Leishmania tropica. Put plainly: Antileishmanial activity against Leishmania tropica MHOM/MA/1988/LEM1314 promastigotes infected in Syrian hamster assessed as reduction in lesion thickness at 5 % administered once daily tropically on footpad for 3 weeks starting at week 7 post infection measured 1 week post last dose relative to control. Format: functional. Also noted: scale not given: the % may be the effect or the level left. The essentials: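 L. tropica stationary-phase promastigotes (3 × 10^7 in 50 μL PBS) injected into the left hind footpad. Treatment began at week 7 (+75% footpad thickness) and ran daily for 21 days, n = 10/group. Routes were 50 mg ointment on the lesion (cetyl alcohol/lanolin/petrolatum base), gavage in olive oil, or intralesional meglumine antimoniate 2 mg SbV/kg. Lesion thickness was measured weekly against base-only ointment; sacrifice was 1 week after the last dose.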

The test system of data set [10] is Syrian golden hamster. Put plainly: Toxicity in Syrian hamster assessed as stress at 500 mg/kg, po or 5 % administered tropically on footpad for 28 days. The settings on record: in vivo, 672 h. Format: organism-based, Mesocricetus auratus.
In data set [11] the test system is Syrian golden hamster. The data set is described as follows: Toxicity in Syrian hamster infected with Leishmania tropica MHOM/MA/1988/LEM1314 promastigotes assessed as mean serum creatinine levels at 200 mg/kg administered through oral gavage for 3 weeks starting at week 7 post infection measured 1 week post last dose (reference value: 0.19 mg/dl). Type of data set: organism-based, Mesocricetus auratus. The settings on record: in vivo, 168 h.

Data set [12] has as its system Syrian golden hamster. The data set is described as follows: Toxicity in Syrian hamster infected with Leishmania tropica MHOM/MA/1988/LEM1314 promastigotes assessed as liver weight at 5 % administered tropically on footpad for 3 weeks starting at week 7 post infection measured 1 week post last dose (reference value: 3.3 +/- 0.2 g). Type of data set: organism-based, Mesocricetus auratus. The note with it: in vivo, topical_or_ocular, 168 h. Put shortly:
as §2

Data set [13] deals with Syrian golden hamster. The data set is described as follows: Toxicity in Syrian hamster infected with Leishmania tropica MHOM/MA/1988/LEM1314 promastigotes assessed as spleen weight at 200 mg/kg administered through oral gavage for 3 weeks starting at week 7 post infection measured 1 week post last dose (reference value: 178.8 +/- 1.2 mg). Format: organism-based, Mesocricetus auratus. The note with it: in vivo, 168 h.

The subject of data set [14] is Leishmania tropica. Put plainly: Antileishmanial activity against Leishmania tropica MHOM/MA/1988/LEM1314 promastigotes infected in Syrian hamster assessed as reduction in parasite load in liver at 1 % administered once daily tropically on footpad for 3 weeks starting at week 7 post infection measured 1 week post last dose by qPCR analysis relative to control. Type of data set: functional, tissue-based. Put shortly: as §1

Data set [15] concerns Syrian golden hamster. Put plainly: Toxicity in Syrian hamster assessed as liver weight at 5 % administered tropically on footpad for 28 days (reference value: 4.1 +/- 0.7 g). Format: organism-based, Mesocricetus auratus. The settings on record: in vivo, topical_or_ocular, 672 h.
Data set [16] relates to Syrian golden hamster. Put plainly: Toxicity in Syrian hamster infected with Leishmania tropica MHOM/MA/1988/LEM1314 promastigotes assessed as urea levels at 1 % administered tropically on footpad for 3 weeks starting at week 7 post infection measured 1 week post last dose (reference value: 32.5 +/- 0.8 mg/dl). Type of data set: organism-based, Mesocricetus auratus. The note with it: in vivo, topical_or_ocular, 168 h.

Data set [17] deals with Syrian golden hamster. The data set is described as follows: Toxicity in Syrian hamster infected with Leishmania tropica MHOM/MA/1988/LEM1314 promastigotes assessed as mean serum AST levels at 1 % administered tropically on footpad for 3 weeks starting at week 7 post infection measured 1 week post last dose (reference value: 77.1 +/- 0.9 U/L). Format: organism-based, Mesocricetus auratus. The settings on record: in vivo, topical_or_ocular, 168 h.

The subject of data set [18] is Syrian golden hamster. Put plainly: Toxicity in Syrian hamster infected with Leishmania tropica MHOM/MA/1988/LEM1314 promastigotes assessed as mean serum ALP levels at 5 % administered tropically on footpad for 3 weeks starting at week 7 post infection measured 1 week post last dose (reference value: 14.4 +/- 0.9 U/L). The settings on record: in vivo, topical_or_ocular, 168 h. Format: organism-based, Mesocricetus auratus.

The test system of data set [19] is Syrian golden hamster. Put plainly: Toxicity in Syrian hamster assessed as mean serum AST levels at 500 mg/kg administered through oral gavage for 28 days (reference value: 83.4 +/- 4.2 U/L). Format: organism-based, Mesocricetus auratus. The settings on record: in vivo, 672 h.
Data set [20] concerns Syrian golden hamster. Put plainly: Toxicity in Syrian hamster assessed as mean serum AST levels at 5 % administered tropically on footpad for 28 days (reference value: 83.4 +/- 4.2 U/L). Format: organism-based, Mesocricetus auratus. The note with it: in vivo, topical_or_ocular, 672 h.
Data set [21] has as its system Syrian golden hamster. Put plainly: Toxicity in Syrian hamster assessed as mean serum ALP levels at 5 % administered tropically on footpad for 28 days (reference value: 14.4 +/- 2 U/L). Type of data set: organism-based, Mesocricetus auratus. The note with it: in vivo, topical_or_ocular, 672 h.
The subject of data set [22] is Syrian golden hamster. Put plainly: Toxicity in Syrian hamster assessed as mean serum creatinine levels at 5 % administered tropically on footpad for 28 days (reference value: 0.21 +/- 0.2 mg/dl). Format: organism-based, Mesocricetus auratus. The settings on record: in vivo, topical_or_ocular, 672 h.
Data set [23] relates to Leishmania tropica. Put plainly: Antileishmanial activity against Leishmania tropica MHOM/MA/1988/LEM1314 promastigotes infected in Syrian hamster assessed as reduction in parasite load in liver at 5 % administered once daily tropically on footpad for 3 weeks starting at week 7 post infection measured 1 week post last dose by qPCR analysis relative to control. Format: functional, tissue-based. The essentials:
as §1

Calls of active or inactive are those of the source. The rule behind the calls is not given here.

On to `CC(C)=CCC[C@](C)(O)[C@@H]1CC=C(C)CC1` [LEVOMENOL], for which the Activity result is reported as “Non-Toxic” in data set [1]; 178.4 mg in data set [2]; 82.5 U/L in data set [3]; 87 U/L in data set [5]; 3 g in data set [7]; 13 U/L in data set [8]. Further, the Activity was 55.2% in data set [9]; “Non-Toxic” in data set [10]; 0.2 mg/dL in [11]; 3.2 g in [12]; 177.3 mg in [13]; 3.4 g in data set [15]. In addition, the Activity was determined as 33.7 mg/dL in [16]; 82.2 U/L in data set [17]; 14.7 U/L in [18]; 82.2 U/L in data set [19]; 83.4 U/L in data set [20]; 14.1 U/L in [21]. In data set [22], the Activity stood at 0.19 mg/dL. In addition, the outcome in data set [4], in data set [6], in data set [14] and in data set [23] was Active.
